Assay results from ChEMBL document CHEMBL1133661, “Synthesis and in vitro anti-mycobacterium activity of N-alkyl-1, 2-dihydro-2-thioxo-3-pyridinecarbothioamides. Preliminary toxicity and pharmacokinetic evaluation” (J Med Chem, 2000).
≈ marks a conversion by molar mass, not a printed value.

Test system: Mycobacterium avium
Assay: In Vitro antimicrobial activity against the Mycobacterium avium complex (MAC) strain ATCC 15769
Type: functional
Outline: (§1)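 MIC by radiometric broth dilution (BACTEC 460-TB) in 7H12 liquid medium containing 14C-palmitic acid. Growth read as 14CO2 release, recorded as growth index (0–999). Compounds stocked in DMSO; working solutions at 40-fold final concentration made in sterile distilled water. Ethambutol reference. MIC expressed in µg/mL.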

Row | SMILES | MIC [µg/mL]
1 | O=c1ssc2ncccc12 | 2 (≈ 11.8 µM)
2 | S/C(=N\C1CCCCC1)c1cccnc1S | 4 (≈ 15.8 µM)
3 | CCCCCC/N=c1\ssc2ncccc12.CCCCCCn1sc2ncccc2c1=S | 8
4 | CCCCCCn1sc2ncccc2c1=O | 16 (≈ 67.7 µM)
5 | C/N=C(\S)c1cccnc1S | 4 (≈ 21.7 µM)
6 | CCCCCCCCC/N=C(\S)c1cccnc1S | 8 (≈ 27 µM)
7 | CCCCCC/N=C(\S)c1cccnc1S | 1 (≈ 3.93 µM)
8 | CCCCCCCCCCCCCCCC/N=C(\S)c1cccnc1S | 8 (≈ 20.3 µM)

Test system: Mycobacterium avium
Assay: In Vitro antimicrobial activity against the Mycobacterium avium complex (MAC) Wild type strain AN2
Type: functional
Outline: as §1

Row | SMILES | MIC [µg/mL]
9 | S/C(=N\C1CCCCC1)c1cccnc1S | 4 (≈ 15.8 µM)
10 | C/N=C(\S)c1cccnc1S | 4 (≈ 21.7 µM)
11 | CCCCCCCCC/N=C(\S)c1cccnc1S | 8 (≈ 27 µM)
12 | CCCCCC/N=C(\S)c1cccnc1S | 1 (≈ 3.93 µM)
13 | CCCCCCCCCCCCCCCC/N=C(\S)c1cccnc1S | 8 (≈ 20.3 µM)
14 | CC[C@@H](CO)NCCN[C@@H](CC)CO [ETHAMBUTOL] | 0.5 (≈ 2.45 µM)

Test system: Mycobacterium avium
Assay: In Vitro antimicrobial activity against the Mycobacterium avium complex (MAC) Wild type strain AN1
Type: functional
Outline: as §1

Row | SMILES | MIC [µg/mL]
15 | S/C(=N\C1CCCCC1)c1cccnc1S | 4 (≈ 15.8 µM)
16 | C/N=C(\S)c1cccnc1S | 8 (≈ 43.4 µM)
17 | CCCCCCCCC/N=C(\S)c1cccnc1S | 8 (≈ 27 µM)
18 | CCCCCC/N=C(\S)c1cccnc1S | 1 (≈ 3.93 µM)
19 | CCCCCCCCCCCCCCCC/N=C(\S)c1cccnc1S | 8 (≈ 20.3 µM)
20 | CC[C@@H](CO)NCCN[C@@H](CC)CO [ETHAMBUTOL] | 1 (≈ 4.89 µM)

Test system: Mycobacterium avium
Assay: In Vitro antimicrobial activity against the Mycobacterium avium complex (MAC) Wild type strain ISS 486
Type: functional
Outline: as §1

Row | SMILES | MIC [µg/mL]
21 | S/C(=N\C1CCCCC1)c1cccnc1S | 4 (≈ 15.8 µM)
22 | C/N=C(\S)c1cccnc1S | 4 (≈ 21.7 µM)
23 | CCCCCCCCC/N=C(\S)c1cccnc1S | 8 (≈ 27 µM)
24 | CCCCCC/N=C(\S)c1cccnc1S | 0.5 (≈ 1.97 µM)
25 | CCCCCCCCCCCCCCCC/N=C(\S)c1cccnc1S | 8 (≈ 20.3 µM)
26 | CC[C@@H](CO)NCCN[C@@H](CC)CO [ETHAMBUTOL] | 2 (≈ 9.79 µM)

Test system: Mycobacterium tuberculosis
Assay: In Vitro antimicrobial activity against the Mycobacterium tuberculosis (MT) Wild type strain MT-1
Type: functional
Outline: as §1

Row | SMILES | MIC [µg/mL]
27 | O=c1ssc2ncccc12 | 8 (≈ 47.3 µM)
28 | S/C(=N\C1CCCCC1)c1cccnc1S | 4 (≈ 15.8 µM)
29 | CCCCCC/N=c1\ssc2ncccc12.CCCCCCn1sc2ncccc2c1=S | 8
30 | CCCCCCn1sc2ncccc2c1=O | 8 (≈ 33.8 µM)
31 | C/N=C(\S)c1cccnc1S | 1 (≈ 5.43 µM)
32 | CCCCCCCCC/N=C(\S)c1cccnc1S | 16 (≈ 54 µM)
33 | CCCCCC/N=C(\S)c1cccnc1S | 1 (≈ 3.93 µM)
34 | CCCCCCCCCCCCCCCC/N=C(\S)c1cccnc1S | 16 (≈ 40.5 µM)
35 | CC[C@@H](CO)NCCN[C@@H](CC)CO [ETHAMBUTOL] | < 2

Test system: Mycobacterium tuberculosis
Assay: In Vitro antimicrobial activity against the Mycobacterium tuberculosis (MT) strain H-37-Rv ATCC
Type: functional
Outline: as §1

Row | SMILES | MIC [µg/mL]
36 | O=c1ssc2ncccc12 | 4 (≈ 23.6 µM)
37 | S/C(=N\C1CCCCC1)c1cccnc1S | 0.5 (≈ 1.98 µM)
38 | CCCCCC/N=c1\ssc2ncccc12.CCCCCCn1sc2ncccc2c1=S | 4
39 | CCCCCCn1sc2ncccc2c1=O | 16 (≈ 67.7 µM)
40 | C/N=C(\S)c1cccnc1S | 2 (≈ 10.9 µM)
41 | CCCCCCCCC/N=C(\S)c1cccnc1S | 4 (≈ 13.5 µM)
42 | CCCCCC/N=C(\S)c1cccnc1S | 1 (≈ 3.93 µM)
43 | CCCCCCCCCCCCCCCC/N=C(\S)c1cccnc1S | 16 (≈ 40.5 µM)
44 | CC[C@@H](CO)NCCN[C@@H](CC)CO [ETHAMBUTOL] | < 2

Test system: Mycobacterium tuberculosis
Assay: In Vitro antimicrobial activity against the Mycobacterium tuberculosis (MT) Wild type strain MT-2
Type: functional
Outline: as §1

Row | SMILES | MIC [µg/mL]
45 | O=c1ssc2ncccc12 | 8 (≈ 47.3 µM)
46 | S/C(=N\C1CCCCC1)c1cccnc1S | 1 (≈ 3.96 µM)
47 | CCCCCC/N=c1\ssc2ncccc12.CCCCCCn1sc2ncccc2c1=S | 8
48 | CCCCCCn1sc2ncccc2c1=O | 8 (≈ 33.8 µM)
49 | C/N=C(\S)c1cccnc1S | 1 (≈ 5.43 µM)
50 | CCCCCCCCC/N=C(\S)c1cccnc1S | 16 (≈ 54 µM)
51 | CCCCCC/N=C(\S)c1cccnc1S | 2 (≈ 7.86 µM)
52 | CCCCCCCCCCCCCCCC/N=C(\S)c1cccnc1S | 32 (≈ 81.1 µM)
53 | CC[C@@H](CO)NCCN[C@@H](CC)CO [ETHAMBUTOL] | < 2

Test system: Mycobacterium avium
Assay: In Vitro antimicrobial activity against Mycobacterium avium complex (MAC) strain ATCC 15769
Type: functional
Outline: as §1

Row | SMILES | MIC [µg/mL]
54 | S=c1ssc2ncccc12 | 8 (≈ 43.2 µM)

Test system: Mycobacterium avium
Assay: In Vitro antimicrobial activity against the Mycobacterium avium complex (MAC) Wild type strain AN3
Type: functional
Outline: as §1

Row | SMILES | MIC [µg/mL]
55 | S/C(=N\C1CCCCC1)c1cccnc1S | 4 (≈ 15.8 µM)
56 | C/N=C(\S)c1cccnc1S | 4 (≈ 21.7 µM)
57 | CCCCCCCCC/N=C(\S)c1cccnc1S | 8 (≈ 27 µM)
58 | CCCCCC/N=C(\S)c1cccnc1S | 1 (≈ 3.93 µM)
59 | CCCCCCCCCCCCCCCC/N=C(\S)c1cccnc1S | 8 (≈ 20.3 µM)
60 | CC[C@@H](CO)NCCN[C@@H](CC)CO [ETHAMBUTOL] | 2 (≈ 9.79 µM)
